Reference: ChEMBL document CHEMBL1156453, “Cellular characterization of a novel focal adhesion kinase inhibitor” (J Biol Chem, 2007)
Activity calls are given as the source filed them. No cut-off for these calls is given here.

Tests used:
[1] = molecular target: Cyclin-dependent kinase 7 (Homo sapiens, UniProt P50613); experiment: Inhibition of human CDK7/cyclinH/MAT1
[2] = Inhibition of fibronectin-stimulated cell migration of rat REF52 cells at 1.0 uM pretreated for 30 mins measured after 6 hrs by transwell assay relative to control; assay type: functional
How it was run: (§1)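 Modified Boyden transwell, 8-μm pores. REF52 cells (1 × 10⁵) pretreated 30 min with inhibitor, which stayed in both chambers. Attractant was 10% FBS in the lower chamber, or membrane underside coated with 1.5 μg/ml fibronectin overnight at 4 °C under serum-free DMEM. Migration 6 h at 37 °C. Underside cells fixed, crystal-violet stained and counted in four fields. Triplicates normalized to untreated control; ANOVA then t-tests.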

[3] = species on record: Homo sapiens; experiment: Inhibition of human CDK5/p35 at 1 uM
How it was run: (§2)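 Recombinant kinases were screened in a commercial profiling panel with the compound at a single concentration of 1 μM. The read-out is percent inhibition of each enzyme's kinase activity.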

[4] = system: PC-3; experiment: Cell number in human PC3 cells at 1 uM after 3 days as % of control; details: PC-3, 72 h
[5] = molecular target: Tyrosine-protein kinase BTK (Homo sapiens) (UniProt Q06187); experiment: Inhibition of BTK at 1 uM
[6] = species on record: Homo sapiens; experiment: Inhibition of human PKA at 1 uM; how it was run: as §2
[7] = molecular target: Cyclin-dependent kinase 3 (Homo sapiens) (UniProt Q00526); experiment: Inhibition of human CDK3/cyclinE at 1 uM
[8] = molecular target: RAF proto-oncogene serine/threonine-protein kinase (Homo sapiens) (UniProt P04049); experiment: Inhibition of human c-RAF at 1 uM
[9] = molecular target: Ephrin type-A receptor 2 (Homo sapiens) (UniProt P29317); experiment: Inhibition of EphA2 at 1 uM
[10] = Inhibition of FAK Tyr397 phosphorylation in dog MDCK cells after 60 mins by Western blot analysis; assay type: cell-based; details: Canis lupus familiaris, 1 h
How it was run: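 MDCK cells treated with increasing inhibitor concentrations, 60 min, as for REF52. Whole-cell lysates immunoblotted for phospho-FAK Tyr397 and total FAK. Phospho-signal normalized to total FAK, and IC50 derived from the concentration series.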

[11] = molecular target: T1, Focal adhesion kinase 1 (Homo sapiens, UniProt Q05397); experiment: Inhibition of FAK Tyr397 phosphorylation in human A431 cells by ELISA
[12] = molecular target: Ribosomal protein S6 kinase beta-1 (Homo sapiens) (UniProt P23443); experiment: Inhibition of human P70S6K at 1 uM
[13] = molecular target: Dual specificity mitogen-activated protein kinase kinase 1 (Homo sapiens) (UniProt Q02750); experiment: Inhibition of human MEK1 at 1 uM
[14] = system: PC-3; experiment: Induction of apoptosis in attached human PC3 cells assessed as histone accumulation after 24 hrs by ELISA; assay type: functional, cell-based
How it was run: (§3)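 Attached cells in serum-containing medium treated with inhibitor at the indicated concentrations, 24 h for REF52 and PC3, 16 h for MDCK, then lysed. Free histones in lysates measured by cell death detection ELISA, in duplicate. Untreated adherent cells were the negative control. Cells suspended 16–24 h in serum-free medium were the positive control. One of three experiments shown.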

[15] = molecular target: T1, Focal adhesion kinase 1; experiment: Inhibition of FAK Tyr397 phosphorylation in human FG cells after 60 mins by Western blot analysis
[16] = molecular target: T1, Focal adhesion kinase 1; experiment: Inhibition of FAK Tyr397 phosphorylation in human L3.6pl cells after 60 mins by Western blot analysis
[17] = molecular target: Paxillin (Rattus norvegicus) (UniProt Q66H76); experiment: Decrease in Paxillin Try31 phosphorylation in rat REF52 cells; assay type: cell-based
How it was run: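 REF52 cells exposed to 1 μm inhibitor for the indicated times, then lysed in CH buffer containing phosphatase and protease inhibitors. Whole-cell lysates resolved by SDS-PAGE and immunoblotted with anti-phospho-Tyr31 paxillin and anti-paxillin.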

[18] = molecular target: Calcium/calmodulin-dependent protein kinase type IV (Homo sapiens) (UniProt Q16566); experiment: Inhibition of human CaMK4 at 1 uM
[19] = molecular target: Glycogen synthase kinase-3 beta (Homo sapiens, UniProt P49841); experiment: Inhibition of human GSK3-beta
[20] = molecular target: Ephrin type-B receptor 2 (Homo sapiens) (UniProt P29323); experiment: Inhibition of EphB2 at 1 uM
[21] = molecular target: Tyrosine-protein kinase JAK3 (Homo sapiens) (UniProt P52333); experiment: Inhibition of JAK3 at 1 uM
[22] = molecular target: Platelet-derived growth factor receptor beta (Homo sapiens) (UniProt P09619); experiment: Inhibition of PDGFRbeta at 1 uM
[23] = molecular target: Serine/threonine-protein kinase Chk1 (Homo sapiens) (UniProt O14757); experiment: Inhibition of CHK1 at 1 uM; how it was run: as §2
[24] = molecular target: Tyrosine-protein kinase Fyn (Homo sapiens) (UniProt P06241); experiment: Inhibition of Fyn at 1 uM
[25] = molecular target: Insulin receptor (Homo sapiens) (UniProt P06213); experiment: Inhibition of IR at 1 uM
[26] = molecular target: Insulin-like growth factor 1 receptor (Homo sapiens) (UniProt P08069); experiment: Inhibition of IGF1R at 1 uM
[27] = Inhibition of fibronectin-stimulated cell migration of rat REF52 cells at 10 uM pretreated for 30 mins measured after 6 hrs by transwell assay relative to control; assay type: functional; how it was run: as §1
[28] = molecular target: Cyclin-dependent kinase 2 (Homo sapiens) (UniProt P24941); experiment: Inhibition of human CDK2/cyclinA at 1 uM
[29] = molecular target: Protein DBF4 homolog A (Homo sapiens) (UniProt Q9UBU7); experiment: Inhibition of ASK at 1 uM
[30] = molecular target: Mitogen-activated protein kinase 1 (Homo sapiens) (UniProt P28482); experiment: Inhibition of human MAPK1 at 1 uM; how it was run: as §2
[31] = system: Fibroblast; experiment: Inhibition of cell growth in […] fibroblast at 10 uM; assay type: functional, cell-based
[32] = molecular target: T1, Focal adhesion kinase 1; experiment: Inhibition of FAK Tyr397 phosphorylation in human PC3 cells after 60 mins by Western blot analysis
[33] = system: MDCK; experiment: Induction of apoptosis in attached dog MDCK cells assessed as histone accumulation after 16 hrs by ELISA; assay type: functional, cell-based; details: Canis lupus familiaris; how it was run: as §3
[34] = molecular target: Mast/stem cell growth factor receptor Kit (Homo sapiens) (UniProt P10721); experiment: Inhibition of c-kit at 1 uM
[35] = Cell number in rat REF52 cells at 10 uM after 3 days as % of control; details: REF52, 72 h

T1 sequence (Q05397 whole entry): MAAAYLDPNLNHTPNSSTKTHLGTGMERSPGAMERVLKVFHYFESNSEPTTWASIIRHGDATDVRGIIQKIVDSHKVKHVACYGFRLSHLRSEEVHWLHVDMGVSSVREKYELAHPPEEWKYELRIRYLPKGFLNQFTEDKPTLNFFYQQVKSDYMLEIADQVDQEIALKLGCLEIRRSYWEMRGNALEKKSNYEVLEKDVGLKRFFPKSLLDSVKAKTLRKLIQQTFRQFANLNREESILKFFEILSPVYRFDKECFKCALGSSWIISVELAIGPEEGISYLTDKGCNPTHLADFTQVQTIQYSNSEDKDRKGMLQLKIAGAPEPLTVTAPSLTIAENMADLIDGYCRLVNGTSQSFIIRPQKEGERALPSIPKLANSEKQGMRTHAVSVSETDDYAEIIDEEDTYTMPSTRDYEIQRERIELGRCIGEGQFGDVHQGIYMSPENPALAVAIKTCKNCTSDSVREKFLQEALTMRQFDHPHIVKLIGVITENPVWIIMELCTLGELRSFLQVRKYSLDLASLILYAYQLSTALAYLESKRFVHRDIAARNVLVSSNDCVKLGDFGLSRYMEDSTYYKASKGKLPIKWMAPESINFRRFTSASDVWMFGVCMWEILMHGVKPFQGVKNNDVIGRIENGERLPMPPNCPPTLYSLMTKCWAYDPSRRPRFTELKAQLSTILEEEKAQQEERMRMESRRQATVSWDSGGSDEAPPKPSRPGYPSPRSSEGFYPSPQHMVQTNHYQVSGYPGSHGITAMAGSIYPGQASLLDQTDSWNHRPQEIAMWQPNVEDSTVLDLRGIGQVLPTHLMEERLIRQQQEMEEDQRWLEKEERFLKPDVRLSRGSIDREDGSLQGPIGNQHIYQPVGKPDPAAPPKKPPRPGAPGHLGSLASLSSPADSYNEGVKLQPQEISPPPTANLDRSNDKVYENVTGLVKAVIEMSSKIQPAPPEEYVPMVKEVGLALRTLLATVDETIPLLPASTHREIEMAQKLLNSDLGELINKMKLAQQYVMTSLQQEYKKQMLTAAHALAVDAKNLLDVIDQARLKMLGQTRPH
Sequence of Insulin receptor (Homo sapiens) (P06213 28-758 limits assumed): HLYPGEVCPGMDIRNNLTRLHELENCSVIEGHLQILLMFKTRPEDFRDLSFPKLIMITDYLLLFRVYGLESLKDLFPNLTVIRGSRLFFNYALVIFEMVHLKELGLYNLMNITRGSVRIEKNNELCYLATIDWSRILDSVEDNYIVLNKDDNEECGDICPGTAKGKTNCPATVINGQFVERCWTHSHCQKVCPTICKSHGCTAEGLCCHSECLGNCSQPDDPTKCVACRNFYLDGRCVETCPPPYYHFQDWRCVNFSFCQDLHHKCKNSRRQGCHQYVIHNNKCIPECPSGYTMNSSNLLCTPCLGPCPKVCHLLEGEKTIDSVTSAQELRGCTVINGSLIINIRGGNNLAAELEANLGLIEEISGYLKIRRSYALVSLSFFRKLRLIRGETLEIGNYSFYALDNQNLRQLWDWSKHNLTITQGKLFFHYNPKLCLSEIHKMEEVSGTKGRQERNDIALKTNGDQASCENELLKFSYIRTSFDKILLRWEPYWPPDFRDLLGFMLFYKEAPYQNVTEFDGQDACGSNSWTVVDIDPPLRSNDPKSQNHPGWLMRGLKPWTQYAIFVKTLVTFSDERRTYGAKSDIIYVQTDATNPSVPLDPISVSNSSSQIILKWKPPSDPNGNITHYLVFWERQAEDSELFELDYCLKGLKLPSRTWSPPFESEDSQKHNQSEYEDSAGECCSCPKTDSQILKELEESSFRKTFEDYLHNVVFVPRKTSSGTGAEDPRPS
Sequence of Insulin receptor (Homo sapiens) (P06213 763-1382 limits assumed): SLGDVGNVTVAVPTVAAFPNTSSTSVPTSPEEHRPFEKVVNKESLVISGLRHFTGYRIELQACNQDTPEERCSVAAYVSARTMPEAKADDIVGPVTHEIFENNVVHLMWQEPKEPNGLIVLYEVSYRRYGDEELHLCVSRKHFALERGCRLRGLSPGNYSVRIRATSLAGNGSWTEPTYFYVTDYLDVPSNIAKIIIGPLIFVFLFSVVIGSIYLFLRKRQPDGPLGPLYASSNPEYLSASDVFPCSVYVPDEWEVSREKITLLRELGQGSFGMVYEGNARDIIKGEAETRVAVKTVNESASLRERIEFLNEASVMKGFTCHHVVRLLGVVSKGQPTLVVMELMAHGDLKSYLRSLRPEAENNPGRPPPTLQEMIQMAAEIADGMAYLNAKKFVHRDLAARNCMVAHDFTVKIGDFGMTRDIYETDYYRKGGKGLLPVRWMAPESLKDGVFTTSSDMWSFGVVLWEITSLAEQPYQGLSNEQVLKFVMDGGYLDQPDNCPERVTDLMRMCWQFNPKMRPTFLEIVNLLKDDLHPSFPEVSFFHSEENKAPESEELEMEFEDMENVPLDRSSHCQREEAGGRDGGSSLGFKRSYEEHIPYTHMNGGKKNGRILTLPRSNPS
Sequence of Glycogen synthase kinase-3 beta (P49841 whole entry): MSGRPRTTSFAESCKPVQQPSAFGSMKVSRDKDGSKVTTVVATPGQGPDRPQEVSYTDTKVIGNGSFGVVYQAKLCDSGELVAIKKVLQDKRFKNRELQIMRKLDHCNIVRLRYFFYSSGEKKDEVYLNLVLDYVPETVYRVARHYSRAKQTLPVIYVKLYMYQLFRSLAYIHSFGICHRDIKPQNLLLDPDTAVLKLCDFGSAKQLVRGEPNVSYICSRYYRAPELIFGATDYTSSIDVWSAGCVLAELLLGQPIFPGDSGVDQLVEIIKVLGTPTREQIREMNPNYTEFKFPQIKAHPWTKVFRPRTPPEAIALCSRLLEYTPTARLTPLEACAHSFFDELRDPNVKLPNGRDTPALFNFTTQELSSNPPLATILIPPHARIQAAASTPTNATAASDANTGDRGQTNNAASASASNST
Sequence of Insulin-like growth factor 1 receptor (Homo sapiens) (P08069 31-736 limits assumed): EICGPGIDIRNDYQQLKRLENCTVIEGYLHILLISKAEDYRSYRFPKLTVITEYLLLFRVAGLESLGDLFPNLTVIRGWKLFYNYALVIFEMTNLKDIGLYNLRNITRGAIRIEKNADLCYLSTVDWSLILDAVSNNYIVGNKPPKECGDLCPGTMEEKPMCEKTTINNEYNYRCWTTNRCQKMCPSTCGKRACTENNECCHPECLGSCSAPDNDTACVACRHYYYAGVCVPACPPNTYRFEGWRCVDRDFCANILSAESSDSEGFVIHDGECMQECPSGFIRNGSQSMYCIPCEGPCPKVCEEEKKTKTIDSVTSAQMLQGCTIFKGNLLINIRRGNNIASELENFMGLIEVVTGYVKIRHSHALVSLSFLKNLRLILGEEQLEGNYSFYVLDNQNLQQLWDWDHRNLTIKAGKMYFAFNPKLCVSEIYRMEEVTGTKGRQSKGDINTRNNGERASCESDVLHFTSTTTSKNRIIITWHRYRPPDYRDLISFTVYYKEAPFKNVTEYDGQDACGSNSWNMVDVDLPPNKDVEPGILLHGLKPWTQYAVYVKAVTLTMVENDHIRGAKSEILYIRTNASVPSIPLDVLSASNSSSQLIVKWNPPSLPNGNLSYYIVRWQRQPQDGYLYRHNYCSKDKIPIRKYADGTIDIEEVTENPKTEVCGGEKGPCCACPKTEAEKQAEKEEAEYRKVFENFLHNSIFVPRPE
Sequence of Insulin-like growth factor 1 receptor (Homo sapiens) (P08069 741-1367 limits assumed): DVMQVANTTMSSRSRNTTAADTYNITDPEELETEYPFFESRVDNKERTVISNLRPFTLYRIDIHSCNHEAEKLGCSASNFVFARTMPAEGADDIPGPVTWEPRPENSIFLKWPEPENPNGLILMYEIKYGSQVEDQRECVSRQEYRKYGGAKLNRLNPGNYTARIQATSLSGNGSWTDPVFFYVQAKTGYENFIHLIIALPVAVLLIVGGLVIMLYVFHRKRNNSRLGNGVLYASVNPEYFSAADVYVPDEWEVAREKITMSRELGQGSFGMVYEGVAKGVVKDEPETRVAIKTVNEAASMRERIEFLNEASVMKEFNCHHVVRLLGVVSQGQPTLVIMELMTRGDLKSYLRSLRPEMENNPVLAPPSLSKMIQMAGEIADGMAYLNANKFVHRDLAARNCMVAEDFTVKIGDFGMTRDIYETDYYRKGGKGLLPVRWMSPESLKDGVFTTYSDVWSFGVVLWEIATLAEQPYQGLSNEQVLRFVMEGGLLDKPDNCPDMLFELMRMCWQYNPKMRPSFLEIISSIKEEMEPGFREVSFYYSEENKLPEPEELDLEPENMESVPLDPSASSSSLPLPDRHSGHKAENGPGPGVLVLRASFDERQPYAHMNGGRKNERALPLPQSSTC
Sequence of Mitogen-activated protein kinase 1 (Homo sapiens) (P28482 whole entry): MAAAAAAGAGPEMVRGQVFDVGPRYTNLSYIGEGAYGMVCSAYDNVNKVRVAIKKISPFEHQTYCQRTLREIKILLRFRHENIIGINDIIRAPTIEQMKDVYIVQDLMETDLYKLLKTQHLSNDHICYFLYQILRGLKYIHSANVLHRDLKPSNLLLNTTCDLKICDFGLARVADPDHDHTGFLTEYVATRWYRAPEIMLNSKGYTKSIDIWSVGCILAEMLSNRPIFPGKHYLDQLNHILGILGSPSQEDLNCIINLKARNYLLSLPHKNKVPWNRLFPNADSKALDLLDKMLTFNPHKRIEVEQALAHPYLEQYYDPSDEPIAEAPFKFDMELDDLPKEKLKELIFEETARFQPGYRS
Sequence of Cyclin-dependent kinase 7 (P50613 whole entry): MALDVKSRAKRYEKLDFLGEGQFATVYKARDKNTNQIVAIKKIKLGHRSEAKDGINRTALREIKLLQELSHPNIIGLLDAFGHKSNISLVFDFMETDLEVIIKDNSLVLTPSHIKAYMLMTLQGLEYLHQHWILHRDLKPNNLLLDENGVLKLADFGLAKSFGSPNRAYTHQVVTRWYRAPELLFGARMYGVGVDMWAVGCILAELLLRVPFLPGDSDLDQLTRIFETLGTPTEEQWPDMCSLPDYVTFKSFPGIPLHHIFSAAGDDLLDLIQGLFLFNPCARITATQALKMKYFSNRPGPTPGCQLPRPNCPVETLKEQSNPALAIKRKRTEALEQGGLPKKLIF

`CS(=O)(=O)c1cccc(CNc2nc(Nc3ccc4c(c3)CCC(=O)N4)ncc2C(F)(F)F)c1` showed an IC50 [1] of 197 nM, an Activity [2] of 2.2 and an inhibition [3] of 0%. For the same compound, the level, % of control at 1 µM [4] was 109%, the inhibition [5] was 11% and the inhibition [6] was 0%. The inhibition [7] was 44%, the inhibition [8] was 0% and the inhibition [9] was 15%. It also gave an IC50 [10] of 500 nM, an IC50 [11] of 11 nM and an inhibition [12] of 31%. For the same compound, the inhibition [13] was 20%, the Activity [14] was “inactive” and the IC50 [15] was 30 nM. The IC50 [16] was 300 nM, the Activity [17] was “Dose-dependent effect” and the inhibition [18] was 0%. For the same compound, the IC50 [19] was over 1000 nM, the inhibition [20] was 11% and the inhibition [21] was 27%. For the same compound, the inhibition [22] was 2%, the inhibition [23] was 13% and the inhibition [24] was 28%. The inhibition [25] was 27%, the inhibition [26] was 21% and the Activity [27] was 0.5. For the same compound, the inhibition [28] was 50%, the inhibition [29] was 1% and the inhibition [30] was 48%. For the same compound, the Activity [31] was “Active”, the IC50 [32] was 100 nM and the Activity [33] was “inactive”. For the same compound, the inhibition [34] was 25% and the level, % of control at 10 µM [35] was 7%.
